Results from ChEMBL document CHEMBL3425441 (J Med Chem, 2015).

What was measured:
[1] = Cytotoxicity against human U937 cells assessed as cell death after 72 hrs by sulforhodamine B assay; conditions: U-937, 72 h
[2] = Metabolic stability in rat liver microsomes at 10 uM after 3 hrs by LC/MS analysis; format: ADME; conditions: read-out: Stability
Serum [3] = assay: Drug uptake in C57/BL6 mouse serum at 25 mg/kg, iv measured after 8 hrs by LC/MS/MS analysis; format: ADME, organism-based; set-up: dose 25 mg/kg, route intravenous; conditions: in vivo
Method in brief: (§1)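 Mouse PK: C57/BL6 mice, n = 2 per cohort per time point, 25 mg/kg given by tail vein injection or oral gavage; formulated at 5 mg/mL in 200 mg/mL HPβCD, pH 5.5. Mice sacrificed at set times, blood collected, EDTA plasma frozen at -80°C. Levels measured by LC/MS/MS (Polar-RP column, formic acid/methanol gradient, negative ESI) against an internal standard.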

Serum [4] = assay: Drug uptake in C57/BL6 mouse serum at 25 mg/kg, iv measured after 5 to 6 hrs by LC/MS/MS analysis; format: ADME, organism-based; set-up: dose 25 mg/kg, route intravenous; conditions: in vivo; method in brief: as §1
Mus musculus [5] = assay: Toxicity in C57BL/6 mouse at 200 mg/kg, ip measured over 24 hrs; format: organism-based; set-up: dose 200 mg/kg, route intraperitoneal; conditions: in vivo
Method in brief: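 Tolerability: C57BL/6 mice aged 8-10 weeks, n = 3 per cohort, given a single 200 mg/kg i.p. dose formulated at 5 mg/mL in 200 mg/mL HPβCD, pH 5.5. Signs classed as excitatory or depressive and graded mild to severe.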

U-937 [6] = assay: Induction of apoptosis in human U937 cells assessed as necrotic cells at 50 uM after 12 hrs by annexin V-FITC/propidium iodide staining-based flow cytometric analysis relative to control; format: functional
U-937 [7] = assay: Induction of apoptosis in human U937 cells assessed as viable cells at 50 uM after 12 hrs by annexin V-FITC/propidium iodide staining-based flow cytometric analysis (reference value: 96%); format: functional; conditions: U-937, 12 h, read-out: Activity
[8] = Cytotoxicity against dog GL1 cells assessed as cell death after 72 hrs by sulforhodamine B assay; format: functional, cell-based; conditions: Canis lupus familiaris
Method in brief: (§2)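 Jurkat plated at 25,000 cells/well; GL-1 and EL4 at 15,000 cells/well. Nine half-log doses, 0.01–100 µM, in triplicate. SRB staining after TCA fixation, absorbance 510 nm. Percent death normalized to a positive death control (100%) and DMSO (0%). Logistic fit gives IC50, mean of three experiments ± s.e.m.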

U-937 [9] = assay: Induction of apoptosis in human U937 cells assessed as early apoptotic cells at 50 uM after 12 hrs by annexin V-FITC/propidium iodide staining-based flow cytometric analysis (reference value: 2%); format: functional
EL4 = assay: Cytotoxicity against mouse EL4 cells assessed as cell death after 72 hrs by sulforhodamine B assay; format: functional, cell-based; conditions: EL4, 72 h; method in brief: as §2
Mus musculus [10] = assay: Elimination half life in C57/BL6 mouse at 25 mg/kg, iv and po by LC/MS/MS analysis; format: ADME, organism-based; set-up: dose 25 mg/kg, route oral; conditions: in vivo
[11] = AUC in C57/BL6 mouse at 25 mg/kg, iv by LC/MS/MS analysis; format: ADME, organism-based; set-up: dose 25 mg/kg, route intravenous; conditions: plasma
Jurkat = assay: Cytotoxicity against human Jurkat cells assessed as cell death after 72 hrs by sulforhodamine B assay; format: functional, cell-based; method in brief: as §2
U-937 [12] = assay: Induction of apoptosis in human U937 cells assessed as late apoptotic cells at 50 uM after 12 hrs by annexin V-FITC/propidium iodide staining-based flow cytometric analysis (reference value: 2%); format: functional
[13] = biological target: T1, Caspase-3/Caspase-7 (Homo sapiens) (UniProt P42574+P55210); assay: Activation of Caspase 3/7 in human U937 cells assessed as cleavage of Ac-DEVD-AFC at 30 uM after 16 hrs by fluorescence assay relative to control; format: cell-based; conditions: U-937
T1 sequence (P42574 whole entry, looked up): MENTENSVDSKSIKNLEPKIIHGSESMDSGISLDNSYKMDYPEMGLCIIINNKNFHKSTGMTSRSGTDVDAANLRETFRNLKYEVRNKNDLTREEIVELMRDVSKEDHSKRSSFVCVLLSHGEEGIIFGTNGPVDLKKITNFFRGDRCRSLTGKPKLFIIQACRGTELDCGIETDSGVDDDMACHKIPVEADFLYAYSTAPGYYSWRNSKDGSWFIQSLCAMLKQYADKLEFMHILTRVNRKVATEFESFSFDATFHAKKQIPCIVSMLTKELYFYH
T1 sequence (P55210 whole entry, looked up): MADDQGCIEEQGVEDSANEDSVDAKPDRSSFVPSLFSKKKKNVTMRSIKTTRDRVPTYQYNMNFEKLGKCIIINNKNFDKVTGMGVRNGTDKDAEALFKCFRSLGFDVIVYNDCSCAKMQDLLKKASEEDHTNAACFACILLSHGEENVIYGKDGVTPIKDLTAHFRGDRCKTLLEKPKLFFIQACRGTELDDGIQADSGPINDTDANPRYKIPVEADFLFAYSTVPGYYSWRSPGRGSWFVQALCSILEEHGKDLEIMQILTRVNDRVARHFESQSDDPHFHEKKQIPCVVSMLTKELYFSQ

[14] = Cytotoxicity against dog OSW cells assessed as cell death after 72 hrs by sulforhodamine B assay; format: functional, cell-based; conditions: Canis lupus familiaris
[15] = Metal chelating activity of the compound assessed as zinc complex formation after 5 mins by EGTA fluorescence titration Assay; format: physicochemical
[16] = Oral bioavailability in C57/BL6 mouse at 25 mg/kg by LC/MS/MS analysis; format: ADME, organism-based; conditions: in vivo
[17] = AUC in C57/BL6 mouse at 25 mg/kg, po by LC/MS/MS analysis; format: ADME, organism-based; set-up: dose 25 mg/kg, route oral; conditions: plasma
Liver microsome = assay: Drug metabolism in rat liver microsomes assessed as formation of N-dealkylated, dihydroxylated and multiple monooxygenated products at 10 uM after 3 hrs by LC/MS analysis; format: ADME
[18] = Elimination half life in dog at 1 mg/kg, iv; format: ADME, organism-based, Canis lupus familiaris; set-up: dose 1 mg/kg, route intravenous; conditions: in vivo, read-out: beta t1/2 (converted)
[19] = biological target: T1, Caspase-3/Caspase-7 (Homo sapiens); assay: Activation of Caspase 3/7 in human U937 cells assessed as cleavage of Ac-DEVD-AFC at 1 uM after 16 hrs by fluorescence assay relative to control; format: cell-based; conditions: U-937
Method in brief: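 U-937 cells, 50,000/well in phenol red-free RPMI-1640 with 10% FBS, preincubated 15 h at 37°C. Compound added from a 3x solution in media and tested in six wells. Lysis/caspase buffer contains 20 µM Ac-DEVD-AFC. […] 16 h slopes normalized to 0 h (0%) and staurosporine 16 h (100%).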

SMILES | IC50 [1] [µM] | remaining at 3 h, 10 µM [2] [%] | further results
C=CCc1cc(F)cc(/C=N/NC(=O)CN2CCN(Cc3ccc(F)cc3)CC2)c1O | 10.3 | 57 | –
CCCc1cc(F)cc(/C=N/NC(=O)CN2CCN(C(=O)c3ccc(C#N)cc3)CC2)c1O | – | 66 | Drug uptake (Serum [3]): Active
CCCc1cc(F)cc(/C=N/NC(=O)CN2CCN(Cc3ccc(F)cc3)CC2)c1O | 7.5 | 48 | –
CCCc1cccc(/C=N/NC(=O)CN2CCN(Cc3ccc(F)cc3)CC2)c1O | 10 | 24 | –
C=CCc1cccc(/C=N/NC(=O)CN2CCN(Cc3ccc(F)cc3)CC2)c1O | 11.1 | 31 | –
O=C(CN1CCN(C(=O)c2ccccc2)CC1)N/N=C/c1cc(F)ccc1O | 15.7 | 88 | –
N#Cc1ccc(C(=O)N2CCN(CC(=O)N/N=C/c3cc(F)ccc3O)CC2)cc1 | 15.3 | 88 | –
C=CCc1cccc(/C=N/NC(=O)CN2CCN(C(=O)c3ccc(C(F)(F)F)cc3)CC2)c1O | – | 85 | –
C=CCc1cccc(/C=N/NC(=O)CN2CCN(C(=O)c3ccc(C#N)cc3)CC2)c1O | 13.1 | 90 | –
CCCc1cccc(/C=N/NC(=O)CN2CCN(C(=O)c3ccccc3)CC2)c1O | 9.4 | 71 | –
C=CCc1cc(F)cc(/C=N/NC(=O)CN2CCN(Cc3ccc(S(N)(=O)=O)cc3)CC2)c1O | – | 89 | –
CCCc1cccc(/C=N/NC(=O)CN2CCN(Cc3ccccc3)CC2)c1O | 9.6 | 30 | –
CCCc1cccc(/C=N/NC(=O)CN2CCN(C(=O)c3ccc(C#N)cc3)CC2)c1O | 12.8 | 61 | –
CCCc1cc(F)cc(/C=N/NC(=O)CN2CCN(C(=O)c3ccc(C(F)(F)F)cc3)CC2)c1O | – | 64 | –
C=CCc1cccc(/C=N/NC(=O)CN2CCN(Cc3ccc(S(N)(=O)=O)cc3)CC2)c1O | – | 84 | Drug uptake (Serum [4]): Not Active
CCCc1cccc(/C=N/NC(=O)CN2CCN(Cc3ccc(S(N)(=O)=O)cc3)CC2)c1O | – | 61 | –
CCCc1cc(F)cc(/C=N/NC(=O)CN2CCN(Cc3ccc(S(N)(=O)=O)cc3)CC2)c1O | – | 62 | –
C=CCc1cccc(/C=N/NC(=O)CN2CCN(Cc3ccc(C(F)(F)F)cc3)CC2)c1O | – | 16 | –
C=CCc1cc(F)cc(/C=N/NC(=O)CN2CCN(C(=O)c3ccc(C#N)cc3)CC2)c1O | – | 95 | Drug uptake (Serum [3]): Active
CCCc1cc(F)cc(/C=N/NC(=O)CN2CCN(C(=O)c3ccc(F)cc3)CC2)c1O | 7.5 | 67 | Activity (Mus musculus [5]): Toxic
C=CCc1cc(F)cc(/C=N/NC(=O)CN2CCN(C(=O)c3ccccc3)CC2)c1O | 8.6 | 93 | Activity (U-937 [6]): 7%; viability at 50 µM (U-937 [7]): 54%; IC50 [8]: 3400 nM; Activity (U-937 [9]): 20%; Activity (Mus musculus [5]): Non-toxic; IC50 (EL4): 7.3 µM; beta t1/2 (Mus musculus [10]): 120.5 min; AUC [11]: 4850 ng·h/mL; IC50 (Jurkat): 4.1 µM; Activity (U-937 [12]): 19%; Activity [13]: 67%; IC50 [14]: 10 µM; Kd [15]: 0.00107 µM; bioavailability [16]: 8.5%; Drug uptake (Serum [3]): Active; AUC [17]: 428 ng·h/mL
CCCc1cc(F)cc(/C=N/NC(=O)CN2CCN(Cc3ccc(C(F)(F)F)cc3)CC2)c1O | – | 40 | –

SMILES | IC50 [1] [µM] | remaining at 3 h, 10 µM [2] [%] | further results
C=CCc1cc(F)cc(/C=N/NC(=O)CN2CCN(Cc3ccc(C(F)(F)F)cc3)CC2)c1O | – | 49 | –
O=C(CN1CCN(Cc2ccccc2)CC1)N/N=C/c1cc(F)ccc1O | 17 | 64 | –
C=CCc1cccc(/C=N/NC(=O)CN2CCN(Cc3ccccc3)CC2)c1O [PAC-1] | 10.2 | 38 | Activity (U-937 [6]): 5%; viability at 50 µM (U-937 [7]): 54%; IC50 [8]: 3000 nM; Drug metabolism (Liver microsome): metabolite_detected; half-life [18]: 126 min; Activity (U-937 [9]): 22%; Activity (Mus musculus [5]): Toxic; IC50 (EL4): 6.5 µM; beta t1/2 (Mus musculus [10]): 24.6 min; AUC [11]: 3510 ng·h/mL; IC50 (Jurkat): 4.4 µM; Activity (U-937 [12]): 19%; Activity [13]: 87%; IC50 [14]: 10 µM; Drug uptake (Serum [4]): Not Active; Kd [15]: 0.00128 µM; bioavailability [16]: 15.1%; AUC [17]: 527 ng·h/mL
O=C(CN1CCN(Cc2ccccc2)CC1)N/N=C/c1ccccc1 | – | – | Activity [13]: 3%; Kd [15]: > 1000 µM
CCCc1cccc(/C=N/NC(=O)CN2CCN(C(=O)c3ccc(F)cc3)CC2)c1O | 7.3 | 69 | –
CCCc1cc(F)cc(/C=N/NC(=O)CN2CCN(Cc3ccccc3)CC2)c1O | 8.9 | 49 | –
C=CCc1cccc(/C=N/NC(=O)CN2CCN(C(=O)c3ccc(F)cc3)CC2)c1O | 10.2 | 86 | Activity (U-937 [6]): 2%; viability at 50 µM (U-937 [7]): 49%; IC50 [8]: 3000 nM; Activity (U-937 [9]): 27%; Activity (Mus musculus [5]): Non-toxic; IC50 (EL4): 6.5 µM; beta t1/2 (Mus musculus [10]): 89.5 min; AUC [11]: 6040 ng·h/mL; IC50 (Jurkat): 4 µM; Activity (U-937 [12]): 22%; Activity [13]: 64%; IC50 [14]: 9.3 µM; Kd [15]: 0.00146 µM; bioavailability [16]: 25.6%; Drug uptake (Serum [3]): Active; AUC [17]: 1540 ng·h/mL
CCCc1cccc(/C=N/NC(=O)CN2CCN(Cc3ccc(C(F)(F)F)cc3)CC2)c1O | – | 15 | –
C=CCc1cccc(/C=N/NC(=O)CN2CCN(Cc3ccc(C#N)cc3)CC2)c1O | 13.7 | 48 | –
C=CCc1cc(F)cc(/C=N/NC(=O)CN2CCN(C(=O)c3ccc(F)cc3)CC2)c1O | 8.5 | 92 | Activity (Mus musculus [5]): Toxic
C=CCc1cccc(/C=N/NC(=O)CN2CCN(C(=O)c3ccccc3)CC2)c1O | 12.1 | 89 | –
CCCc1cc(F)cc(/C=N/NC(=O)CN2CCN(C(=O)c3ccccc3)CC2)c1O | 12.3 | 86 | –
O=C(CN1CCN(Cc2ccc(C(F)(F)F)cc2)CC1)N/N=C/c1cc(F)ccc1O | 4.7 | 30 | –
CCCc1cccc(/C=N/NC(=O)CN2CCN(C(=O)c3ccc(C(F)(F)F)cc3)CC2)c1O | – | 64 | –
O=C(CN1CCN(C(=O)c2ccc(F)cc2)CC1)N/N=C/c1cc(F)ccc1O | 15.3 | 86 | –
C=CCc1cc(F)cc(/C=N/NC(=O)CN2CCN(Cc3ccc(C#N)cc3)CC2)c1O | 12.7 | 65 | –
C=CCc1cc(F)cc(/C=N/NC(=O)CN2CCN(Cc3ccccc3)CC2)c1O | 9.5 | 56 | –
C=CCc1cc(F)cc(/C=N/NC(=O)CN2CCN(C(=O)c3ccc(C(F)(F)F)cc3)CC2)c1O | – | 90 | –
CCCc1cc(F)cc(/C=N/NC(=O)CN2CCN(Cc3ccc(C#N)cc3)CC2)c1O | 11.2 | 49 | –
CN[C@@H]1C[C@H]2O[C@@](C)([C@@H]1OC)n1c3ccccc3c3c4c(c5c6ccccc6n2c5c31)C(=O)NC4 | – | – | Activity [19]: 100%
CCCc1cccc(/C=N/NC(=O)CN2CCN(Cc3ccc(C#N)cc3)CC2)c1O | 9 | 30 | –
O=C(CN1CCN(C(=O)c2ccc(C(F)(F)F)cc2)CC1)N/N=C/c1cc(F)ccc1O | 8.7 | 87 | Activity (Mus musculus [5]): Non-toxic
